TAAR1 ag – human TAAR1 agonists, primary screen, Fluo-8 calcium fluorescence, CHO RD-HGA16 cells. actives 0.99% (n = 360,000). vehicle wells 0%, saturating PEA agonist 100%. Trace amine-associated receptor 1 (Homo sapiens), Q96RJ0. activation, % at 3 µM;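 active = activation above the mean activation of all test compounds in the run plus 3 SD, cut at about 38% in these data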
Target sequence (Q96RJ0 whole entry, looked up): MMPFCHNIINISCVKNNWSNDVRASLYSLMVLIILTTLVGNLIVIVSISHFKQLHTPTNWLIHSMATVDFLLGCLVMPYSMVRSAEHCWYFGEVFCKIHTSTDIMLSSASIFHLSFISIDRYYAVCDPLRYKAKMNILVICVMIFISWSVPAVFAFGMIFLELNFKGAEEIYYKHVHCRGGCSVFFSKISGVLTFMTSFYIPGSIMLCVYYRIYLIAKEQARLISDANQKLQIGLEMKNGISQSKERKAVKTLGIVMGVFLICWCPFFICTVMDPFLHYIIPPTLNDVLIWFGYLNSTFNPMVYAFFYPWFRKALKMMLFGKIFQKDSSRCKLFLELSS
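Assay system – CHO-derived RD-HGA16 cells with stable Gα16 and human TAAR1 · Compound dosing – one-point dosing at 3 µM (nominal) · Incubation – 17-24 h seeding, 75 min 37 °C dye, 30 min RT · Measured by – kinetic Fluo-8 calcium fluorescence · Control set – DMSO vehicle as 0%, PEA at EC100 as 100% · Repeats – single well for each compound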
DAGLB inh – DAGLB lipase inhibitors, primary screen, biochemical, fluorescence, HTS; actives 0.059% (n = 340,000); AID 504411, 2011; HEK293T DAGLB membrane lysate, EnzChek fluorogenic substrate; Diacylglycerol lipase-beta (Homo sapiens), Q8NCG7; inhibition, % at 5.17 µM; in the data active = inhibition above about 34%;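 also: 0% = enzyme with vehicle and 100% = wells lacking enzyme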
TAAR1 antag – human TAAR1 antagonists, primary screen, Fluo-8 calcium fluorescence, CHO RD-HGA16 cells; antagonist; actives 1.5% (n = 360,000); inhibition, % at 3 µM; Trace amine-associated receptor 1 (Homo sapiens), Q96RJ0;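 active = inhibition above a per-plate cutoff, the mean inhibition of test compounds on that plate plus 3 SD, cut at about 49% in these data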;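 also: 0% = DMSO plus EC80 beta-PEA response and 100% = DMSO alone without agonist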
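Test system – hTAAR1-expressing CHO RD-HGA16 cells, Gα16-coupled · Also added – β-PEA at EC80 concentration, post-compound challenge · Compound – 3 µM, single point · Incubation – dye loading 75 min at 37 °C, then 30 min room temperature · Measured by – Fluo-8 intracellular calcium dye fluorescence, real-time kinetic reads · Benchmarks – vehicle and agonist controls · Replicates – singlicate, one well per test compound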
GPR7 antagonist – GPR7 receptor antagonists, primary screen, cell-based, fluorescence, single concentration; Neuropeptides B/W receptor type 1 (Homo sapiens), P48145; GPR7-expressing cells, fluorescence antagonist assay; inhibition, % at 4.4 µM; actives 1.1% (n = 290,000); AID 1861, 2009; in the data active = inhibition above about 16%, passing the limit was not always enough;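 also: cells stimulated with the agonist NPW; 0% = agonist with vehicle and 100% = vehicle without agonist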
Target sequence (P48145 whole entry, looked up): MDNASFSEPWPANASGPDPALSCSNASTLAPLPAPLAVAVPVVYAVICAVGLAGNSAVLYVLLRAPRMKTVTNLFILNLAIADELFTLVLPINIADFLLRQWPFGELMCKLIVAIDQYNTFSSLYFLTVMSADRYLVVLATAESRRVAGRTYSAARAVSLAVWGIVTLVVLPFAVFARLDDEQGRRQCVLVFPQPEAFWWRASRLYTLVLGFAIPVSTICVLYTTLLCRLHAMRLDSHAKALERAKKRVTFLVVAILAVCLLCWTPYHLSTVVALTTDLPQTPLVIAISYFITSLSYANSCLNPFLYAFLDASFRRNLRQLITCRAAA
MPTP block – mitochondrial permeability transition pore inhibitors, primary screen, biochemical, isolated mouse mitochondria, absorbance. actives 1.4% (n = 360,000). AID 602449, 2012. Ca2+ swelling absorbance, 30 min. inhibition, % at 10 µM;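 active = inhibition of 50% or more, scaled per plate between neutral and stimulator controls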;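 also: 0% = DMSO wells given calcium and 100% = 1 mM EGTA wells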
nonsel antag count – nonselective antagonists in TAAR1 counter-screen cells, counter-screen for hTAAR1 antagonist project, cell-based, fluorescence, calcium | counterscreen cell line, antagonist mode | shares compounds with TAAR1 antag | actives 77% (n = 2,400) | inhibition, % at 3 µM; in the data active = inhibition above about 22%;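 also: CHO-Ga16 host cells stimulated with ATP at an EC80 level; 0% = agonist EC80 plus vehicle and 100% = vehicle without agonist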
TAAR1 ant conf – human TAAR1 antagonists, retest of hits, confirmation, cell-based, fluorescence. shares compounds with TAAR1 antag. TAAR1-expressing cells, fluorescence antagonist read-out. inhibition, % at 3 µM. actives 40% (n = 2,400); in the data active = inhibition above about 49%;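 also: CHO-Ga16 host cells challenged with agonist PEA near its EC80; 0% = agonist at EC80 plus vehicle and 100% = vehicle with no agonist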
Ga16 nonsel ag – calcium activation in Ga16-expressing cells, counter-screen for TAAR1 antagonist project, cell-based, fluorescence | activation, % at 3 µM | AID 651953, 2012 | actives 18% (n = 2,400) | shares compounds with TAAR1 antag | agonist counterscreen; in the data active = activation above about 12%;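 also: 0% = vehicle wells and 100% = saturating stimulus response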
TAAR1 ag counter – TAAR1 activation by candidate antagonists – cell-based, fluorescence, counter-screen for TAAR1 antagonist project. AID 651955, 2012. shares compounds with TAAR1 antag. actives 2% (n = 2,400). hTAAR1 cell line, agonist mode. activation, % at 3 µM; in the data active = activation above about 37%;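 also: CHO cells stably expressing TAAR1 with calcium dye readout; 0% = DMSO vehicle and 100% = full agonist response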
Active calls of the source: *. Hits are enriched below; roughly 4% of the tested compounds scored in any of these assays.

`Cc1cccc(NC(=O)COC(=O)CN2C(=O)c3ccccc3C2=O)c1` gave TAAR1 ag 8, DAGLB inh -3, TAAR1 antag -13 and MPTP block 0.
COC(=O)C1(C)CCCC2(C)C3CCC(C(C)C)C(CO)C3C(CO)CC12 (centres undefined) was read as TAAR1 ag 25, DAGLB inh -16, TAAR1 antag 82*, MPTP block 0, nonsel antag count 32*, TAAR1 ant conf 55*, Ga16 nonsel ag 14* and TAAR1 ag counter 20.
`CN(C)CCCNC1=CC(=O)OC12CCCCC2` gave TAAR1 ag 6, DAGLB inh 2, TAAR1 antag 0, GPR7 antagonist -1 and MPTP block -5.
COc1ccc(Cl)cc1NC(=O)CN(C)C(=O)c1cn(-c2ccccc2)nc1-c1cccnc1 was read as TAAR1 ag 13, DAGLB inh -5, TAAR1 antag 58*, MPTP block 0, nonsel antag count 33*, TAAR1 ant conf 47, Ga16 nonsel ag 7 and TAAR1 ag counter 5.
For Cc1cccc(Cn2c(NC3CCCC3)nc3c2c(=O)[nH]c(=O)n3C)c1 the results were TAAR1 ag 1, DAGLB inh 2, TAAR1 antag -2 and MPTP block 0.
NC(c1ccccc1)c1csc(Nc2ccc(C(=O)NCCCO)cn2)n1 (centres undefined) was read as TAAR1 ag 2, TAAR1 antag -12 and MPTP block -1.
Screening CCOC(=O)c1c(C)[nH]c(C(=O)COC(=O)C2(C)CC2(Cl)Cl)c1C (centres undefined) returned TAAR1 ag 15, DAGLB inh -6, TAAR1 antag 71*, GPR7 antagonist -6, MPTP block 11, nonsel antag count 45*, TAAR1 ant conf 74*, Ga16 nonsel ag 11 and TAAR1 ag counter 14.
`Cc1ccccc1Cn1c(=N)n(CC(O)c2ccco2)c2ccccc21` (centres undefined) gave TAAR1 ag 2, DAGLB inh -1, TAAR1 antag 11, GPR7 antagonist 14 and MPTP block -2.
Screening CCc1nc2ccc(C(=O)N3CCN(c4ccccc4)CC3)cn2c1N(C)CCC(C)C returned TAAR1 ag 4, TAAR1 antag -39 and MPTP block -3.
`COc1cccc(CN2CCN(C(=O)c3cc(-c4cccnc4)nc4ccc(C)cc34)CC2)c1` gave TAAR1 ag 14, DAGLB inh -1, TAAR1 antag 66*, GPR7 antagonist -8, MPTP block 8, nonsel antag count 27*, TAAR1 ant conf 48, Ga16 nonsel ag 9 and TAAR1 ag counter 8.
For Cc1ccc(S(=O)(=O)N(C)CC(=O)NNC(=O)CCNS(=O)(=O)c2cccc(C)c2)cc1 the results were TAAR1 ag 1, DAGLB inh -3, TAAR1 antag 5 and MPTP block 1.
Screening Cc1ccc(S(=O)(=O)C[C@@H]2OC[C@H](Cc3ccccc3)N2S(=O)(=O)c2ccc(C)cc2)cc1 returned TAAR1 ag 0, TAAR1 antag 11 and MPTP block 6.
`CCN(CC)S(=O)(=O)c1ccc(S(=O)(=O)N(CC(=O)Nc2ccccc2)Cc2ccco2)cc1` gave TAAR1 ag 17, DAGLB inh -2, TAAR1 antag 62*, GPR7 antagonist -8, MPTP block 4, nonsel antag count 31*, TAAR1 ant conf 53*, Ga16 nonsel ag 9 and TAAR1 ag counter 9.
Screening C=CCN1C(=O)c2n[nH]c(C(C)C)c2C1c1ccc(C)cc1 (centres undefined) returned TAAR1 ag -2 and TAAR1 antag -8.
Screening COc1cc(/C=C2\CCC/C(=C\c3ccc(O)c(OC)c3)C2=O)ccc1O returned TAAR1 ag 14, DAGLB inh 3, TAAR1 antag 53*, GPR7 antagonist 4, MPTP block 1, nonsel antag count 35*, TAAR1 ant conf 48, Ga16 nonsel ag 7 and TAAR1 ag counter 14.
O=C(OCCOc1ccccc1)c1cc(S(=O)(=O)N2CCOCC2)c(Cl)cc1Cl was read as TAAR1 ag 1, DAGLB inh -8, TAAR1 antag 1 and MPTP block 1.
Screening Cc1cc(C(=O)NCC(=O)OCC(=O)NCC2CCCO2)ccc1[N+](=O)[O-] (centres undefined) returned TAAR1 ag 2, DAGLB inh -1, TAAR1 antag 10 and MPTP block -1.
Screening CCS(=O)(=O)N1Cc2ccccc2CC1C(=O)Nc1nnc(SCc2ccc(C#N)cc2)s1 (centres undefined) returned TAAR1 ag 26, DAGLB inh 5, TAAR1 antag 68*, GPR7 antagonist 2, MPTP block 7, nonsel antag count 34*, TAAR1 ant conf 56*, Ga16 nonsel ag 12* and TAAR1 ag counter 13.
`O=C(Nc1cccc(S(=O)(=O)N2CCCCC2)c1)c1ccc(Cl)nc1` gave TAAR1 ag 13, DAGLB inh 1, TAAR1 antag 20 and MPTP block 1.
Screening CCN(CC)c1ccc(C(=O)NNC(=O)C2CCN(c3ncnc4sc(C)c(C)c34)CC2)cc1 returned TAAR1 ag 8, DAGLB inh 0, TAAR1 antag 56*, MPTP block 1, nonsel antag count 26*, TAAR1 ant conf 35, Ga16 nonsel ag 8 and TAAR1 ag counter 15.
C[C@@H]1CCCN1[C@H]1CS(=O)(=O)N[C@@H]1COCc1ccccc1 was read as TAAR1 ag 3, TAAR1 antag -18 and MPTP block -2.
COc1ccccc1/C=C/C(=O)NC(=S)NC(C)C was read as TAAR1 ag 6, DAGLB inh -3, TAAR1 antag 59*, GPR7 antagonist 2, MPTP block 1, nonsel antag count 19, TAAR1 ant conf 44, Ga16 nonsel ag 10 and TAAR1 ag counter 19.
